The values below come from ChEMBL document CHEMBL1126136, “Stereoselective LSD-like activity in d-lysergic acid amides of (R)- and (S)-2-aminobutane” (J Med Chem, 1992).

Assay [1] has as its target T1, Serotonin receptor 2a and 2b (5HT2A and 5HT2B) (Rattus norvegicus, UniProt P30994+P14842). Kind of assay: Affinity in displacing [125I](R)-DOI from rat cortical homogenate 5-hydroxytryptamine 2 receptor. The gist of the method:
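Male Sprague-Dawley rat frontal cortex homogenate (pooled from 10–20 rats, sucrose-washed, preincubated twice at 37 °C). Membranes at 200–400 µg protein in 50 mM Tris HCl pH 7.4 with 0.5 mM EDTA, 0.1% ascorbate, 10 µM pargyline and 10 mM MgCl2. Displacement of 0.25 nM [125I]-(R)-DOI, 15 min at 37 °C, then filtered and gamma-counted. Triplicates; Ki from 3–4 experiments.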

Assay [2] has as its system Rattus norvegicus. Kind of assay: Percentage of animals selecting drug lever at a dose 47nmol/kg. It counts as functional. The procedure, abridged:
(§1)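 Two-lever drug discrimination in rats trained to tell ip LSD tartrate (0.08 mg/kg, 186 nmol/kg, 30 min pretreatment) from saline, FR50 food schedule. Test drugs were given ip in saline. Test sessions ran under extinction and ended at 50 presses on one lever. Read-out was the percentage of rats selecting the drug lever at each dose; an 85% accuracy criterion applied.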

Assay [3] relates to Rattus norvegicus. Description: Percentage of animals selecting drug lever at a dose 465 nmol/kg. The assay is classed as functional. The gist of the method:
as §1

Assay [4] deals with Rattus norvegicus. Kind of assay: Percentage of animals selecting drug lever at a dose 186 nmol/kg. It counts as functional. The gist of the method: as §1
Assay [5] concerns Rattus norvegicus. Description: Percentage of animals selecting drug lever at a dose 93 nmol/kg. The assay is classed as functional. The procedure, abridged: as §1
Assay [6] deals with Rattus norvegicus. Kind of assay: Percentage of animals selecting drug lever at a dose 372 nmol/kg. The assay is classed as functional. The gist of the method: as §1
For assay [7], the species on record is Rattus norvegicus. Kind of assay: Potency of compound in 1-trained rats measured as ED50 relative to LSD. It counts as functional.
For assay [8], the species on record is Rattus norvegicus. Kind of assay: Potency of compound in 1-trained rats. It counts as functional.
In assay [9] the test system is Rattus norvegicus. Description: Percentage of animals selecting drug lever at a dose 290 nmol/kg. It counts as functional. The procedure, abridged: as §1
Assay [10] addresses T2, 5-hydroxytryptamine receptor 1A (Rattus norvegicus, UniProt P19327).
T2 sequence (P19327 whole entry): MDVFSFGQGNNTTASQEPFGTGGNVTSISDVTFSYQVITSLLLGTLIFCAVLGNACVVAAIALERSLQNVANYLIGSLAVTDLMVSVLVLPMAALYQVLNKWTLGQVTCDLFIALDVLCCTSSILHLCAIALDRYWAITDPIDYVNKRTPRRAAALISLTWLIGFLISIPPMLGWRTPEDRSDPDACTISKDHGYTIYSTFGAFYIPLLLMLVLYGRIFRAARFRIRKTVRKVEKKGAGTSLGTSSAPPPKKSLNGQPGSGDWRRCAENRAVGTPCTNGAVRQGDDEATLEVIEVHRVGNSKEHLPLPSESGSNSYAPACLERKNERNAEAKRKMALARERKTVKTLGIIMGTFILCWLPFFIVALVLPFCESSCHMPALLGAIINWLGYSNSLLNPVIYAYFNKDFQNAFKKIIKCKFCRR
Kind of assay: Affinity in displacing [3H]8-OH-DPAT from rat hippocampal 5-hydroxytryptamine 1A receptor. The assay is classed as tissue-based, Hippocampus. The procedure, abridged: (§2)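 Male Sprague-Dawley rat hippocampal homogenate (pooled from 10–20 rats, sucrose-washed, preincubated twice at 37 °C). Membranes at 200–400 µg protein in 50 mM Tris HCl pH 7.4 with 0.5 mM EDTA, 0.1% ascorbate and 10 µM pargyline. Displacement of 1.0 nM [3H]-8-OH-DPAT, 10 min at 37 °C, then filtered. Nonspecific binding defined with 10 µM serotonin. Triplicates; 3–4 experiments.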

In assay [11] the target is T2, 5-hydroxytryptamine receptor 1A. Kind of assay: Affinity in displacing [3H]8-OH-DPAT from rat hippocampal 5-HT1A receptor. The assay is classed as tissue-based, Hippocampus. The procedure, abridged:
as §2

For assay [12], the system named is Rattus norvegicus. Description: Percentage of animals selecting drug lever at a dose 6 nmol/kg. The assay is classed as functional. The gist of the method:
as §1

Assay [13] has as its system Rattus norvegicus. Description: Percentage of animals selecting drug lever at a dose 23 nmol/kg. The assay is classed as functional. The gist of the method:
as §1

In assay [14] the test system is Rattus norvegicus. Kind of assay: Percentage of animals selecting drug lever at a dose 279 nmol/kg. It counts as functional. The procedure, abridged:
as §1

Assay [15] deals with Rattus norvegicus. Kind of assay: Percentage of animals selecting drug lever at a dose 139 nmol/kg. It counts as functional. The gist of the method: as §1
The subject of assay [16] is Rattus norvegicus. Kind of assay: Percentage of animals selecting drug lever at a dose 163 nmol/kg. The assay is classed as functional. The gist of the method:
as §1

The subject of assay [17] is Rattus norvegicus. Kind of assay: Percentage of animals selecting drug lever at a dose 301 nmol/kg. It counts as functional. The gist of the method: as §1
The subject of assay [18] is Rattus norvegicus. Kind of assay: Percentage of animals selecting drug lever at a dose 12 nmol/kg. The assay is classed as functional. The procedure, abridged: as §1
In assay [19] the target is T1, Serotonin receptor 2a and 2b (5HT2A and 5HT2B). Description: Affinity in displacing [125I](R)-DOI from rat cortical homogenate 5-HT2 receptor. The gist of the method:
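Male Sprague-Dawley rat frontal cortex homogenate (pooled from 10–20 rats, sucrose-washed, preincubated twice at 37 °C). Membranes at 200–400 µg protein in 50 mM Tris HCl pH 7.4 with 0.5 mM EDTA, 0.1% ascorbate, 10 µM pargyline and 10 mM MgCl2. Triplicates; Ki from 3–4 experiments.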

For the compound `CC[C@H](C)NC(=O)[C@@H]1C=C2c3cccc4[nH]cc(c34)C[C@H]2N(C)C1`, the inhibitory constant (Ki) (commonly a measure of affinity in units of concentration, obtained from inhibition or displacement) in assay [1] came out at 7.76 nM; in assay [10], 4.61 nM. The SDL with Rattus norvegicus [2] is listed as 13%; with Rattus norvegicus [3], 100%; with Rattus norvegicus [4] it was 75%; in the assay with Rattus norvegicus [5], 50%; in the assay on Rattus norvegicus [6], 75%; in the assay with Rattus norvegicus [9], 67%. The compound also had a Relative potency in the assay listed under Rattus norvegicus [7] of 0.22. In addition, in the assay filed under Rattus norvegicus [8], it took a dose of 0.124 µmol/kg to reach the 50% effect level (ED50).
For the compound `CCN(CC)C(=O)[C@@H]1C=C2c3cccc4[nH]cc(c34)C[C@H]2N(C)C1` [LYSERGIDE], the inhibition constant (Ki) in assay [11] was 5.05 nM. Moreover, the SDL in the assay with Rattus norvegicus [12] is 0%; with Rattus norvegicus [2], 78%; in the assay on Rattus norvegicus [13], 36%; in the assay on Rattus norvegicus [5], 100%. It took a dose of 0.0275 µmol/kg to reach the 50% effect level in the assay listed under Rattus norvegicus [8] (ED50).
As to `CN1C[C@H](C(=O)N2CCCC2)C=C2c3cccc4[nH]cc(c34)C[C@H]21`, the SDL in the assay on Rattus norvegicus [14] was 67%; in the assay on Rattus norvegicus [2], 22%; in the assay on Rattus norvegicus [4], 60%; in the assay on Rattus norvegicus [15] it was 27%; in the assay on Rattus norvegicus [5] it was 22%; in the assay on Rattus norvegicus [16], 40%. In the assay with Rattus norvegicus [17], this compound showed an SDL of 82%. Also, in the assay listed under Rattus norvegicus [7], the Relative potency is listed as 0.16. Also, in the assay filed under Rattus norvegicus [8], the ED50 – broadly, the dose that gives a 50% effect, or the effect in half of the subjects – amounted to 0.168 µmol/kg.
In the case of `CC[C@@H](C)NC(=O)[C@@H]1C=C2c3cccc4[nH]cc(c34)C[C@H]2N(C)C1`, the inhibition constant (Ki) is 2.01 nM in assay [11] and 2.63 nM in assay [19]. Further, the SDL with Rattus norvegicus [2] came out at 75%; in the assay on Rattus norvegicus [13] it was 50%; in the assay with Rattus norvegicus [4], 88%; in the assay on Rattus norvegicus [5] it was 75%; with Rattus norvegicus [18], 13%. This compound displayed a Relative potency in the assay filed under Rattus norvegicus [7] of 0.82. The compound further registered an ED50 in the assay listed under Rattus norvegicus [8] of 0.033 µmol/kg.
